Data from ChEMBL document CHEMBL3351939, “Diterpenoids with Immunosuppressive Activities from Cinnamomum cassia” (J Nat Prod, 2014).
Activity calls are given as the source filed them. The rule behind the calls is not given here.

Experiments:
T-cell = assay: Immunosuppressive activity in mouse T cells assessed as inhibition of ConA-induced cell proliferation at 0.05 to 0.8 mM; format: functional, cell-based
In short: (§1)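 Murine splenocytes with ConA-induced T-cell proliferation; the read-out is percent inhibition of proliferation. Cyclosporine A serves as the reference. Results are given as mean ± SD, n = 3.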

[1] = Immunosuppressive activity in mouse T cells assessed as inhibition of ConA-induced cell proliferation at 100 uM; format: functional; in short: as §1
[2] = Immunosuppressive activity in mouse T cells assessed as inhibition of ConA-induced cell proliferation at 50 uM; format: functional; in short: as §1
[3] = Toxicity against mouse lymphocytes assessed as cell viability at 50 uM; format: cell-based, Lymphocyte; conditions: read-out: Activity
B = assay: Immunosuppressive activity in mouse B cells assessed as inhibition of LPS-induced cell proliferation at 0.05 to 0.8 mM; format: functional, cell-based
In short: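 Murine splenocytes with LPS-induced B-cell proliferation; the read-out is percent inhibition of proliferation.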

| Compound | inhibition (T-cell) | inhibition at 100 µM [1] | inhibition at 50 µM [2] | viability at 50 µM [3] | inhibition (B) |
| --- | --- | --- | --- | --- | --- |
| CC1=C([C@H](C)CO)C[C@@]2(O)[C@@]3(C)CC(=O)O[C@H]([C@]4(O)[C@H](C)CC[C@@]43O)[C@@]12O | Dose-dependent effect | 94.5% | 86.1% | 105% | Dose-dependent effect |
| CC1=C([C@H](C)CO)C[C@@]2(O)[C@@]3(C)CC(=O)O[C@@H]4[C@@H](C)CC[C@@]3(O)[C@@]4(O)[C@@]12O | Dose-dependent effect | – | 58.8% | 97.8% | Dose-dependent effect |
| C/C=C/C[C@@H](C)[C@@H](O)[C@H]1C(=O)N[C@@H](CC)C(=O)N(C)CC(=O)N(C)[C@@H](CC(C)C)C(=O)N[C@@H](C(C)C)C(=O)N(C)[C@@H](CC(C)C)C(=O)N[C@@H](C)C(=O)N[C@H](C)C(=O)N(C)[C@@H](CC(C)C)C(=O)N(C)[C@@H](CC(C)C)C(=O)N(C)[C@@H](C(C)C)C(=O)N1C [CYCLOSPORINE] | – | 101% | – | – | – |
| CC1=C(C(C)C)C[C@@]2(O)[C@@]3(CO[C@@H]4O[C@H](CO)[C@@H](O)[C@H](O)[C@H]4O)CC(=O)O[C@H]([C@]4(O)[C@H](C)CC[C@@]43O)[C@@]12O | inactive | – | – | – | inactive |
